Assay outcomes as filed in PubChem.
An excerpt weighted towards active compounds, which were near 1.4% of everything screened.
APJ antagonist: APJ receptor antagonism | inhibition, % at 20 µM | P35414 | CHO-K1 APJ beta-arrestin complementation, luminescence | 330,000 tested, 0.32% active;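 active means inhibition above about 40% at 20 µM, limit read from the data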;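 further: cells challenged with 10 nM apelin-13 agonist together with compound; plate controls were apelin-13 plus DMSO wells for no effect and DMSO wells lacking apelin-13 for full effect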
CCR6 antag: CCR6 (human) receptor antagonism | CHO-K1 CCR6 PathHunter beta-arrestin, luminescence, CCL20-stimulated | 340,000 tested, 0.49% active | inhibition, % at 20 µM | AID 493098 | P51684;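 active means compounds whose inhibition of the agonist-driven luminescence signal at 20 µM reaches about 50%, limit read from the data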;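 further: cells stimulated with CCL20 at 14 nM final; plate controls were DMSO with CCL20 for no effect and DMSO without agonist for full effect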
CXCR6 inh: inhibitors of human CXCR6 receptor; O00574; CHO-K1 PathHunter CXCR6 beta-arrestin, luminescence; inhibition, % at 20 µM; 360,000 tested, 0.36% active; AID 602244; in the data active means inhibition above about 34%, passing the limit was not always enough;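 further: antagonist mode with CXCL16 agonist at 10 nM final; 0% = 10 nM CXCL16 with DMSO and 100% = unstimulated wells without agonist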
APJ agonist: APJ receptor agonism; CHO-K1 APJ PathHunter beta-arrestin, luminescence; 0% DMSO wells, 100% apelin; activation, % at 20 µM; 330,000 tested, 0.11% active; AID 2520;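 active means activation more than six SD over the plate average, tested at 20 µM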;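 further: 0% = DMSO alone and 100% = apelin-13 at 10 nM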
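Assay system: CHO-K1 cells stably expressing ProLink-tagged human APJ and arrestin–beta-gal acceptor. Compound dosing: 20 µM single point, 1% DMSO. Times: 16-18 h seeding, 90 min dark compound exposure, 60 min detection. Detection: beta-gal luminescence. Evaluation: APJ–arrestin association signal. Controls: negative DMSO alone, positive Apelin-13 at 10 nM.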
A3A deaminase: inhibitors of human APOBEC3A DNA deaminase. 330,000 tested, 0.41% active. inhibition, % at 20 µM. recombinant A3A, FAM/TAMRA ssDNA deamination fluorescence. P31941;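 active means at least 40% inhibition at 20 µM here, with at most 30% in a related deaminase screen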;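 further: plate controls were A3A with DMSO for no effect and wells lacking A3A enzyme for full effect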
Target sequence (P31941 whole entry, looked up): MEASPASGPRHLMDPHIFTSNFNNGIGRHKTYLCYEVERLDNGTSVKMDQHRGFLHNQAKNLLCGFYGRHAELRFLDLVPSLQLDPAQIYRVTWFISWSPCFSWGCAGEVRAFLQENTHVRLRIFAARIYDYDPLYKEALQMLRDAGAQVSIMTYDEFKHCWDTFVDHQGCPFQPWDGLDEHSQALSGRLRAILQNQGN
APOBEC3G inh: APOBEC3G (human) deaminase inhibition | 330,000 tested, 0.28% active | inhibition, % at 20 µM | Q9HC16 | AID 493012 | recombinant A3G, ssDNA deamination FAM/TAMRA fluorescence;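 active means inhibition of at least 40% at 20 µM, with no more than 30% in the related APOBEC3A deaminase screen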;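 further: plate controls were DMSO wells with A3G for no effect and wells lacking A3G enzyme for full effect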
Target sequence (Q9HC16 whole entry, looked up): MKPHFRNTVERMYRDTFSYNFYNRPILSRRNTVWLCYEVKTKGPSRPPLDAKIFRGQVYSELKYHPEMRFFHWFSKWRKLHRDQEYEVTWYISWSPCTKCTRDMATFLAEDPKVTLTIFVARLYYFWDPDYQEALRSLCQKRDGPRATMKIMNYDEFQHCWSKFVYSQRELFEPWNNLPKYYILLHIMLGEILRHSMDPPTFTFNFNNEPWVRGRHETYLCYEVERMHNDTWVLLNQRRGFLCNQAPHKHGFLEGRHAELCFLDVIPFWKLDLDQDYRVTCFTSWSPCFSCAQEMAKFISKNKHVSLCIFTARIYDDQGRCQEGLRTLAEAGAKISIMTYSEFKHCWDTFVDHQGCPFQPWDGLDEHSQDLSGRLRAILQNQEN
APOBEC3A confirm: confirmation of human APOBEC3A DNA deaminase inhibitors. recombinant A3A, ssDNA deaminase UDG fluorescence assay. shares compounds with A3A deaminase. inhibition, % at 20 µM. AID 493151. 1,400 tested, 63% active;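 active means inhibition reaching a set limit, 80% of the first screen's cutoff, at 20 µM in any replicate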;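 further: plate controls were DMSO wells with A3A for no effect and wells lacking A3A enzyme for full effect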
UDG ctr A3A: counter-screen for APOBEC3A inhibitors: UDG | shares compounds with A3A deaminase | inhibition, % at 20 µM | 1,000 tested, under 10 active | UDG counterscreen, FAM/TAMRA uracil oligo fluorescence; call rule not given here
Active calls of the source: *.

How did S=c1[nH]nc(-c2cccnc2)n1/N=C/c1ccco1 do in these assays?
APJ antagonist: -4.7; CCR6 antag: 0.4; CXCR6 inh: 3.2; APJ agonist: -5.5; A3A deaminase: -0.9; APOBEC3G inh: 35.9

Results for CCn1c(SCC(=O)NCc2ccccc2)nnc1C(CO)NC(=O)c1ccccc1 (stereo unspecified) ?
APJ antagonist: 0.7; CCR6 antag: -16.4; CXCR6 inh: 8.9; APJ agonist: -3.0; A3A deaminase: 68.8*; APOBEC3G inh: 10.5; APOBEC3A confirm: 61.6*; UDG ctr A3A: -2.5

How did COc1ccc2c(c1)[nH]c1c(=O)n(/N=C/C3C(C)C=C(C)CC3C)c(=O)[nH]c12 (stereo unspecified) do in these assays?
APJ antagonist: -31.8; CCR6 antag: -5.2; CXCR6 inh: -18.7; APJ agonist: 7.8; A3A deaminase: -4.5; APOBEC3G inh: -5.3

What do the screens show for `N/C(Cc1nc(-c2ccc(Br)cc2)cs1)=N\O`?
APJ antagonist: -3.9; CCR6 antag: -22.4; CXCR6 inh: -16.1; APJ agonist: 0.3; A3A deaminase: -6.3; APOBEC3G inh: -8.2

What do the screens show for `CCOC(=O)CCSc1n[nH]c(=S)s1`?
APJ antagonist: 12.6; CCR6 antag: -5.2; CXCR6 inh: -6.0; APJ agonist: -3.2; A3A deaminase: 0.0; APOBEC3G inh: 23.2

How did O=C1C=C(Nc2ccccc2)c2ccccc2C1=O do in these assays?
APJ antagonist: -58.0; CCR6 antag: 18.2; CXCR6 inh: 9.4; APJ agonist: 0.8; A3A deaminase: -0.6; APOBEC3G inh: -4.9

How did O=C(O)/C(=C\c1ccc(Cl)c([N+](=O)[O-])c1)c1ccc(S(=O)(=O)N2CCCC2)s1 do in these assays?
APJ antagonist: -10.1; CCR6 antag: 9.9; CXCR6 inh: -2.1; APJ agonist: -0.9; A3A deaminase: 54.8*; APOBEC3G inh: 10.2; APOBEC3A confirm: 46.9*; UDG ctr A3A: 2.1

How did Cn1cccc2[nH]c(=O)nc1-2 do in these assays?
APJ antagonist: -3.4; CCR6 antag: 7.0; CXCR6 inh: -7.3; APJ agonist: -2.2; A3A deaminase: 77.6*; APOBEC3G inh: 10.6; APOBEC3A confirm: 20.4

Results for CCOc1cc(/C=C/c2cccc[n+]2C)ccc1OCC(=O)Nc1ccc(C)cc1 ?
APJ antagonist: 10.5; CCR6 antag: -1.0; CXCR6 inh: -5.7; APJ agonist: -0.1; A3A deaminase: 86.7*; APOBEC3G inh: 21.8; APOBEC3A confirm: 73.7*; UDG ctr A3A: -1.9

Results for ClCc1csc(-c2ccccc2Cl)n1 ?
APJ antagonist: 0.0; CCR6 antag: 5.3; CXCR6 inh: -5.7; APJ agonist: -2.8; A3A deaminase: -2.8; APOBEC3G inh: -5.1

How did Cc1cccc2cc(=O)[nH]c(C)c12 do in these assays?
APJ antagonist: -15.2; CCR6 antag: 3.3; CXCR6 inh: 0.6; APJ agonist: -2.5; A3A deaminase: 40.1*; APOBEC3G inh: 18.1; APOBEC3A confirm: 6.6

Results for CN(C)c1cc[n+](CC(=O)Nc2ccc(OC(F)F)cc2)cc1 ?
APJ antagonist: -2.2; CCR6 antag: -3.6; CXCR6 inh: -2.1; APJ agonist: -6.4; A3A deaminase: 48.3*; APOBEC3G inh: 11.1; APOBEC3A confirm: 65.2*; UDG ctr A3A: -2.5

What do the screens show for `CCc1nc2ccc(C(=O)N(C)Cc3ccco3)cn2c1N(C)CCCc1ccccc1`?
CXCR6 inh: 10.8

Results for CC1=NNC(=O)/C1=C\c1cn(-c2ccccc2)nc1-c1ccc(F)cc1 ?
CCR6 antag: 8.9; CXCR6 inh: -3.9

What do the screens show for `Cc1ccc(S(=O)(=O)N2CCC(C(=O)Nc3ccc(N4CCOCC4)cc3)CC2)cc1C`?
APJ antagonist: 32.0; CCR6 antag: 23.4; CXCR6 inh: 8.8; APJ agonist: -9.3; A3A deaminase: 43.4*; APOBEC3G inh: 4.1; APOBEC3A confirm: 11.0

How did O=C(NCC1CCCN1S(=O)(=O)c1ccccc1)C(=O)NC1CC1 (stereo unspecified) do in these assays?
APJ antagonist: -2.0; CCR6 antag: 9.2; CXCR6 inh: 4.5; APJ agonist: 4.3; A3A deaminase: -0.2; APOBEC3G inh: -9.0

How did COC(=O)c1ccccc1NN=Nc1ccccc1[N+](=O)[O-] do in these assays?
CXCR6 inh: -4.1

What do the screens show for `O=C(NCc1ccco1)c1nc(-c2ccc(F)cc2)no1`?
APJ antagonist: 12.7; CCR6 antag: 8.0; CXCR6 inh: -1.9; APJ agonist: 0.7; A3A deaminase: 40.1*; APOBEC3G inh: -9.3; APOBEC3A confirm: -3.1; UDG ctr A3A: -2.3

Results for CC(C)n1c(SCC(=O)Nc2nncs2)nnc1-c1ccco1 ?
APJ antagonist: -61.4; CCR6 antag: 3.7; APJ agonist: -0.2; A3A deaminase: 66.2*; APOBEC3G inh: 22.9; APOBEC3A confirm: 53.0*; UDG ctr A3A: -2.2

How did CC(C)Cn1c(-c2ccncc2)n[nH]c1=S do in these assays?
APJ antagonist: -23.9; CCR6 antag: -5.3; CXCR6 inh: -8.6; APJ agonist: -2.2; A3A deaminase: 0.0; APOBEC3G inh: 10.9

How did CCOC(=O)c1c(C)[nH]c(C2=NNC(=Nc3cccc(Cl)c3)SC2)c1C do in these assays?
APJ antagonist: -2.5; APJ agonist: -1.1; A3A deaminase: -3.5; APOBEC3G inh: -3.0

What do the screens show for `CCn1c(CNC(=O)COc2ccc(C(C)C)cc2)nnc1SCC(=O)Nc1cc(F)ccc1C`?
APJ antagonist: -3.2; CCR6 antag: -3.5; CXCR6 inh: -8.5; APJ agonist: 1.7; A3A deaminase: 77.7*; APOBEC3G inh: 22.9; APOBEC3A confirm: 76.8*; UDG ctr A3A: 10.5

What do the screens show for `CCCCNC(=O)[C@H]1C[C@H]1[C@@H](O)[C@H](CO)NC(=O)[C@H](Cc1ccccc1)NC(=O)OC(C)(C)C`?
APJ antagonist: 7.0; CCR6 antag: -9.5; CXCR6 inh: -0.5; APJ agonist: 5.7; A3A deaminase: 66.1*; APOBEC3G inh: -7.8; APOBEC3A confirm: -9.4; UDG ctr A3A: -0.9

Results for N#Cc1ccc(NC(=S)Nc2ccccc2)cc1 ?
APJ antagonist: 8.4; CCR6 antag: 4.0; CXCR6 inh: 0.3; APJ agonist: -0.3; A3A deaminase: 44.0*; APOBEC3G inh: -0.1; APOBEC3A confirm: -7.2; UDG ctr A3A: -3.6
